For data set [1], the system named is Neutrophil. Description: Inhibition of FMLP/CB-stimulated superoxide production in human neutrophils preincubated for 5 mins before FMLP/CB treatment by spectrophotometry. Format: functional, cell-based. The gist of the method: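 Neutrophils equilibrated with ferricytochrome c (0.5 mg/mL) and 1 mM Ca2+ at 37 °C for 2 min, treated with compound for 5 min, primed with cytochalasin B (1 μg/mL) for 3 min, then stimulated with FMLP 100 nM for 10 min. IC50 given as mean ± SEM, n = 3 or 4. Diphenyleneiodonium as positive control.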

Data set [2] in a line: Cytotoxicity against rat RBL2H3 cells assessed as reduction in cell viability by MTT assay. The settings on record: rbl-2h3. The format is cell-based. The essentials:
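Viability of RBL-2H3 cells by MTT, run alongside the degranulation assay. Cells cultured in DMEM/F12 with 10% FBS and exposed to compound at 0–64 μM.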
On the technique in general: Tetrazolium dyes change colour on reduction, which living cells bring about.

For a further data set, the system named is RBL-2H3. The data set can be described thus: Anti-inflammatory activity in rat RBL2H3 cells assessed as inhibition of beta-hexosaminidase release at 1 to 64 uM after 48 hrs by degranulation assay relative to control. The format is functional, cell-based. The essentials:
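RBL-2H3 cells grown in DMEM/F12 with 10% FBS, seeded at 10^4 cells/well, exposed to compound (0, 1, 4, 16, 64 μM) for 48 h. Sensitized overnight with anti-DNP IgE ([…]), washed in Tyrode's buffer, then challenged with DNP-BSA (0.1 μg/mL) for 1 h. Reaction stopped on ice. Supernatant incubated 1 h with p-nitrophenyl-N-acetyl-D-glucosaminide (0.1 M, citrate buffer), stopped with bicarbonate, read at 405 nm. Release % = (sample − background)/(total lysate − background) × 100. Dexamethasone 100 nM as positive control.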

Data set [3] can be described thus: Cytotoxicity against human neutrophils assessed as reduction in cell viability up to 10 uM by LDH release assay. The format is cell-based. The note with it: neutrophil. The gist of the method:
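Neutrophils held in Ca2+-free HBSS, pH 7.4, at 4 °C before use. Compounds tested up to 10 μM. Membrane damage scored as LDH in cell-free medium, expressed as a percentage of total LDH release.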

The test system of data set [4] is Neutrophil. The data set can be described thus: Inhibition of FMLP/CB-stimulated elastase release in human neutrophils preincubated for 5 mins before FMLP/CB treatment using MeO-Suc-Ala-Ala-Pro-Val-pnitroanilide by spectrophotometry. Format: functional, cell-based. The gist of the method:
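Neutrophils, after hypotonic lysis of erythrocytes, kept in Ca2+-free HBSS pH 7.4. Equilibrated 2 min at 37 °C with MeO-Suc-Ala-Ala-Pro-Val-p-nitroanilide (100 μM), given compound for 5 min, then activated with FMLP 100 nM plus cytochalasin B 0.5 μg/mL. Absorbance at 405 nm tracked continuously and expressed as percent of drug-free activated control. IC50 reported as mean ± SEM, n = 3 or 4. Sivelestat as positive control.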

Data set [5] in a line: Antidegranulation activity in rat RBL2H3 cells assessed as inhibition of DNP-BSA-stimulated beta-hexosaminidase release.

Molecules are shown by their SMILES. Active and inactive are the calls of the source. The calls are words filed in the database; no cut-off is given here.

The IC50 is the concentration at which inhibition is half-maximal. Read a low IC50 as inhibition by little substance. In the data set on Neutrophil [1], `c1ccc2c(c1)[I+]c1ccccc1-2` [DIPHENYLENEIODONIUM] gave an IC50 of 0.8 µM. `CC1=C(C(O)C[C@@H](C)CO[C@@H]2O[C@H](CO)[C@@H](O)[C@H](O)[C@H]2O)O[C@H]2C[C@H]3[C@@H]4C[C@H](O[C@@H]5O[C@H](C)[C@@H](O)[C@H](O[C@@H]6OC[C@@H](O)[C@H](O)[C@H]6O)[C@H]5O)[C@H]5C[C@@H](O)CC[C@]5(C)[C@H]4CC[C@]3(C)[C@@H]12` (stereo partly specified) had an IC50 with Neutrophil [1] greater than 10 µM. In the case of `C[C@H](CC[C@@]1(O)O[C@H]2C[C@H]3[C@@H]4C[C@H](O[C@@H]5O[C@H](C)[C@@H](O)[C@H](O)[C@H]5O)[C@H]5C[C@@H](O[C@@H]6O[C@H](CO)[C@@H](O)[C@H](O)[C@H]6O)CC[C@]5(C)[C@H]4CC[C@]3(C)[C@H]2[C@@H]1C)CO[C@@H]1O[C@H](CO)[C@@H](O)[C@H](O)[C@H]1O`, the concentration for half-maximal inhibition (IC50) in the data set on Neutrophil [1] is greater than 10 µM. Same read-out and setting: the figure for `CO[C@]1(CC[C@@H](C)CO[C@@H]2O[C@H](CO)[C@@H](O)[C@H](O)[C@H]2O)O[C@H]2C[C@H]3[C@@H]4C[C@H](O[C@@H]5OC[C@@H](O)[C@H](O[C@@H]6OC[C@@H](O)[C@H](O)[C@H]6O)[C@H]5O)[C@H]5C[C@@H](O)CC[C@]5(C)[C@H]4CC[C@]3(C)[C@H]2[C@@H]1C` is greater than 10 µM. As for `C[C@@H]1CC[C@@]2(OC1)O[C@H]1C[C@H]3[C@@H]4C[C@H](O[C@@H]5OC[C@@H](O)[C@H](O[C@@H]6OC[C@@H](O)[C@H](O)[C@H]6O)[C@H]5O)[C@H]5C[C@@H](O)CC[C@]5(C)[C@H]4CC[C@]3(C)[C@H]1[C@@H]2C`, the Activity entry is “Active” in data set [2] and “Non-toxic” in data set [3]. Also, in the data set with RBL-2H3, the outcome was inactive. Further, the values for the IC50 in the data set with Neutrophil [1] and with Neutrophil [4] were greater than 10 µM and 4.2 µM, respectively.

`C[C@@H]1CC[C@@]2(OC1)O[C@H]1C[C@H]3[C@@H]4C[C@H](O[C@@H]5O[C@H](CO)[C@@H](O)[C@H](O)[C@H]5O)[C@H]5C[C@@H](O)CC[C@]5(C)[C@H]4CC[C@]3(C)[C@H]1[C@@H]2C` gave an IC50 with Neutrophil [1] greater than 10 µM.

On to `C[C@H](CC[C@@]1(O)O[C@H]2C[C@H]3[C@@H]4C[C@H](O)[C@H]5C[C@@H](O[C@@H]6O[C@H](CO)[C@@H](O)[C@H](O)[C@H]6O)CC[C@]5(C)[C@H]4CC[C@]3(C)[C@H]2[C@@H]1C)CO[C@@H]1O[C@H](CO)[C@@H](O)[C@H](O)[C@H]1O`, for which, in the data set with Neutrophil [1], the IC50 is greater than 10 µM.

On to `CC(C)(C)C(=O)Oc1ccc(S(=O)(=O)Nc2ccccc2C(=O)NCC(=O)O)cc1` [SIVELESTAT], for which, in the data set with Neutrophil [4], the IC50 turned out to be 50 µM. In turn, `C[C@H]1CO[C@@]2(O[C@H]3C[C@H]4[C@@H]5C[C@H](O[C@@H]6O[C@H](C)[C@@H](O)[C@H](O[C@@H]7OC[C@@H](O)[C@H](O)[C@H]7O)[C@H]6O)[C@H]6C[C@@H](O)CC[C@]6(C)[C@H]5CC[C@]4(C)[C@H]3[C@@H]2C)[C@@H](O)C1` yielded an IC50 in the data set on Neutrophil [1] greater than 10 µM.

Take `C[C@@H]1CC[C@@]2(OC1)O[C@H]1C[C@H]3[C@@H]4C[C@H](O[C@@H]5O[C@H](C)[C@@H](O)[C@H](O)[C@H]5O)[C@H]5C[C@@H](O)CC[C@]5(C)[C@H]4CC[C@]3(C)[C@H]1[C@@H]2C`: the half-maximal inhibitory concentration (IC50) is 7 µM in the data set on Neutrophil [1] and 3.7 µM in the data set on Neutrophil [4]. In addition, the Activity result in data set [3] was “Non-toxic”.

With `C[C@@H]1CC[C@@]2(OC1)O[C@H]1C[C@H]3[C@@H]4C[C@H](O)[C@H]5C[C@@H](O[C@@H]6O[C@H](CO)[C@@H](O[C@H]7O[C@@H](C)[C@H](O)[C@@H](O)[C@H]7O)[C@H](O)[C@H]6O[C@H]6O[C@@H](C)[C@H](O)[C@@H](O)[C@H]6O)CC[C@]5(C)[C@H]4CC[C@]3(C)[C@H]1[C@@H]2C`, the IC50 in the data set with Neutrophil [1] is greater than 10 µM. Regarding `CO[C@]1(CC[C@@H](C)CO[C@@H]2O[C@H](CO)[C@@H](O)[C@H](O)[C@H]2O)O[C@H]2C[C@H]3[C@@H]4C[C@H](O[C@@H]5O[C@H](C)[C@@H](O)[C@H](O[C@@H]6OC[C@@H](O)[C@H](O)[C@H]6O)[C@H]5O)[C@H]5CC(=O)CC[C@]5(C)[C@H]4CC[C@]3(C)[C@H]2[C@@H]1C`, the IC50 with Neutrophil [1] was greater than 10 µM. Compound `C[C@H](C/C=C1/O[C@H]2C[C@H]3[C@@H]4C[C@H](O[C@@H]5O[C@H](C)[C@@H](O)[C@H](O[C@@H]6OC[C@@H](O)[C@H](O)[C@H]6O)[C@H]5O)[C@H]5C[C@@H](O)CC[C@]5(C)[C@H]4CC[C@]3(C)[C@H]2[C@@]1(C)O)CO[C@@H]1O[C@H](CO)[C@@H](O)[C@H](O)[C@H]1O` had an IC50 in the data set with Neutrophil [1] greater than 10 µM. As for `C[C@H](CC[C@@]1(O)O[C@H]2C[C@H]3[C@@H]4C[C@H](O)[C@H]5C[C@@H](O[C@@H]6O[C@H](CO)[C@@H](O)[C@H](O)[C@H]6O[C@@H]6O[C@@H](C)[C@H](O)[C@@H](O)[C@H]6O)CC[C@]5(C)[C@H]4CC[C@]3(C)[C@H]2[C@@H]1C)CO[C@@H]1O[C@H](CO)[C@@H](O)[C@H](O)[C@H]1O`, the IC50 with Neutrophil [1] was greater than 10 µM. In turn, `CO[C@]1(CC[C@@H](C)CO[C@@H]2O[C@H](CO)[C@@H](O)[C@H](O)[C@H]2O)O[C@H]2C[C@H]3[C@@H]4C[C@H](O[C@@H]5O[C@H](C)[C@@H](O)[C@H](O[C@@H]6OC[C@@H](O)[C@H](O)[C@H]6O)[C@H]5O)[C@H]5C[C@@H](O)CC[C@]5(C)[C@H]4CC[C@]3(C)[C@H]2[C@@H]1C` displayed a 50% inhibitory concentration (IC50) in the data set with Neutrophil [1] greater than 10 µM. With `C[C@@H]1CC[C@@]2(OC1)O[C@H]1C[C@H]3[C@@H]4C[C@H](O[C@@H]5O[C@H](C)[C@@H](O)[C@H](O)[C@H]5O)[C@H]5C[C@@H](O[C@@H]6O[C@H](CO)[C@@H](O)[C@H](O)[C@H]6O)CC[C@]5(C)[C@H]4CC[C@]3(C)[C@H]1[C@@H]2C`, the IC50 in the data set with Neutrophil [1] is greater than 10 µM. As for `C[C@@H]1CC[C@@]2(OC1)O[C@H]1C[C@H]3[C@@H]4C[C@H](O)[C@H]5C[C@@H](O)CC[C@]5(C)[C@H]4CC[C@]3(C)[C@H]1[C@@H]2C` [CHLOROGENIN], the IC50 with Neutrophil [1] was 6.1 µM; in the data set with Neutrophil [4], greater than 10 µM. As for `C[C@@H]1CC[C@@]2(OC1)O[C@H]1C[C@H]3[C@@H]4C[C@H](O[C@@H]5O[C@H](C)[C@@H](O)[C@H](O[C@@H]6OC[C@@H](O)[C@H](O)[C@H]6O)[C@H]5O)[C@H]5C[C@@H](O)CC[C@]5(C)[C@H]4CC[C@]3(C)[C@H]1[C@@H]2C`, the 50% inhibitory concentration (IC50) with Neutrophil [1] amounted to 4 µM; in the data set on Neutrophil [4], 1 µM.

As to `CC1=C(CC[C@@H](C)CO[C@@H]2O[C@H](CO)[C@@H](O)[C@H](O)[C@H]2O)O[C@H]2C[C@H]3[C@@H]4C[C@H](O[C@@H]5O[C@H](C)[C@@H](O)[C@H](O[C@@H]6OC[C@@H](O)[C@H](O)[C@H]6O)[C@H]5O)[C@H]5C[C@@H](O)CC[C@]5(C)[C@H]4CC[C@]3(C)[C@@H]12`, the IC50 in the data set on Neutrophil [1] was greater than 10 µM.

The compound `C[C@H](CC[C@@]1(O)O[C@H]2C[C@H]3[C@@H]4C[C@H](O[C@@H]5O[C@H](C)[C@@H](O)[C@H](O[C@@H]6OC[C@@H](O)[C@H](O)[C@H]6O)[C@H]5O)[C@H]5C[C@@H](O)CC[C@]5(C)[C@H]4CC[C@]3(C)[C@H]2[C@@H]1C)CO[C@@H]1O[C@H](CO)[C@@H](O)[C@H](O)[C@H]1O` showed a 50% inhibitory concentration (IC50) in the data set on Neutrophil [1] greater than 10 µM. As to `C[C@@H]1CC[C@@]2(OC1)O[C@H]1C[C@H]3[C@@H]4C[C@H](O[C@@H]5O[C@H](C)[C@@H](O)[C@H](O[C@@H]6OC[C@@H](O)[C@H](O)[C@H]6O)[C@H]5O)[C@H]5CC(=O)CC[C@]5(C)[C@H]4CC[C@]3(C)[C@H]1[C@@H]2C`, in the data set on RBL-2H3, the result was inactive. Also, the results for the IC50 in the data set on Neutrophil [1] and with Neutrophil [4] were greater than 10 µM and 3.2 µM, respectively. The Activity entry in data set [3] was “Non-toxic”. In addition, the inhibition of degranulation in data set [5] was greater than 90%. As for `C[C@@H]1CC[C@@]2(OC1)O[C@H]1C[C@H]3[C@@H]4C[C@H](O[C@@H]5OC[C@@H](O)[C@H](O)[C@H]5O)[C@H]5C[C@@H](O)CC[C@]5(C)[C@H]4CC[C@]3(C)[C@H]1[C@@H]2C`, the IC50 in the data set on Neutrophil [1] came out at 7.6 µM; in the data set on Neutrophil [4] it was 4.4 µM. Also, in data set [3], the Activity entry is reported as “Non-toxic”.

These data come from ChEMBL document CHEMBL3352510, “Anti-Inflammatory Spirostanol and Furostanol Saponins from Solanum macaonense” (J Nat Prod, 2014).
